From ChEMBL document CHEMBL1145729, “MMPs inhibitors: new succinylhydroxamates with selective inhibition of MMP-2 over MMP-3” (Bioorg Med Chem Lett, 2003)
Values joined by “and” are separate entries in the source; they are usually repeats but may differ in a detail not shown here. Equal entries are not always repeated.

How the values were obtained:
[1] = target: T1, 72 kDa type IV collagenase (Homo sapiens, UniProt P08253); test: Inhibition of human matrix metalloprotease-2
[2] = target: T2, Stromelysin-1 (Homo sapiens, UniProt P08254); test: Inhibition of human matrix metalloprotease-3
How it was run: (§1)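 Fluorogenic peptide cleavage assay with substrate Mca-Pro-Leu-Gly-Leu-Dpa-Ala-Arg-NH2. The enzyme was truncated recombinant MMP-3 lacking the PEX and pro domains, used instead of activated pro-MMP-3 because activation of the proenzyme was not reproducible.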

[3] = target: Matrix metalloproteinase (2 and 3) (Homo sapiens) (UniProt P08254+P08253); test: Selectivity ratio for Matrix metalloprotease-2 over Matrix metalloprotease-3 (IC50); type: protein assay
[4] = target: T1, 72 kDa type IV collagenase; test: Inhibition of human matrix metalloprotease-2 (inactive)
How it was run: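 Fluorogenic peptide cleavage assay with substrate Mca-Pro-Leu-Gly-Leu-Dpa-Ala-Arg-NH2. The enzyme was recombinant pro-MMP-2 activated with APMA.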

[5] = target: T2, Stromelysin-1; test: Inhibition of human matrix metalloprotease-3 (inactive); how it was run: as §1

T2 sequence (P08254 whole entry, the tested form may be a part): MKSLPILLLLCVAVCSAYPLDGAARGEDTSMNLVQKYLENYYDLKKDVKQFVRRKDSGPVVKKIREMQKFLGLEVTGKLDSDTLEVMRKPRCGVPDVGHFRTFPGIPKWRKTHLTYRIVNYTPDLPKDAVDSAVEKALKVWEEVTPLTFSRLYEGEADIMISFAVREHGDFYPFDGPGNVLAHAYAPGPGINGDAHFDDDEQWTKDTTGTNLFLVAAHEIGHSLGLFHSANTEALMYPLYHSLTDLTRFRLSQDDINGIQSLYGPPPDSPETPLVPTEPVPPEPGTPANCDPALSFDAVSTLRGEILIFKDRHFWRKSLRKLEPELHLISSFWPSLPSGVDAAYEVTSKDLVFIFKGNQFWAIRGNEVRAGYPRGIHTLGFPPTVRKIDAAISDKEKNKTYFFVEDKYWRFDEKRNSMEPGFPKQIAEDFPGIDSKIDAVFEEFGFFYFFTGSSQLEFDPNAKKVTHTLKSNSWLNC
T1 sequence (P08253 whole entry): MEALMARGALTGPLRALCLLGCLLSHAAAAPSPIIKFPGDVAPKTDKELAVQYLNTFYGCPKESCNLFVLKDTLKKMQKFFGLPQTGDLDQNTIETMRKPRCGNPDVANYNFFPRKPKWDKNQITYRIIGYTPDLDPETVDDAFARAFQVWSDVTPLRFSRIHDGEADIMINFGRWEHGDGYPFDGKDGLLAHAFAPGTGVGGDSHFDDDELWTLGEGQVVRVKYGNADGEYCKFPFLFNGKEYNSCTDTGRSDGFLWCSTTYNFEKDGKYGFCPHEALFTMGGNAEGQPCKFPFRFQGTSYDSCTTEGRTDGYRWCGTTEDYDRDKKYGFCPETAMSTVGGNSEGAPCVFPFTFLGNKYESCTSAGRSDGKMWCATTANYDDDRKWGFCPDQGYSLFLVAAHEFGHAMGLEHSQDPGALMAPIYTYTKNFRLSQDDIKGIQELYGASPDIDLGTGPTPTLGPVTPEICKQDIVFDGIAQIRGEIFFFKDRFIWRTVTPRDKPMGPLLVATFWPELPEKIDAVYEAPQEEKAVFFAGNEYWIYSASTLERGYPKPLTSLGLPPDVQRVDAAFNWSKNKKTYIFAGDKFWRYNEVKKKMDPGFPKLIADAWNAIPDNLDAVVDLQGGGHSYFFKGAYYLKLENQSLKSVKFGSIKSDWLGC
Matrix metalloproteinase (2 and 3) (Homo sapiens), sequence (P08253 whole entry, looked up): as the sequence (P08253 whole entry) above
Matrix metalloproteinase (2 and 3) (Homo sapiens), sequence (P08254 whole entry, looked up): as the sequence (P08254 whole entry, the tested form may be a part) above

Structure (SMILES) | IC50 [1] [nM] | IC50 [2] [nM] | Selectivity [3] | IC50 [4] | IC50 [5]
CNC(=O)C(Cc1c(CCN(C)C)[nH]c2ccccc12)NC(=O)/C(=C/C(C)C)CC(=O)NO (centres undefined) | 5.73 | 665 | 116 |  | 
CNC(=O)[C@H](Cc1c[nH]c2ccccc12)NC(=O)[C@@H](CC(=O)NO)CC(C)C [ILOMASTAT] |  | 0.191 |  |  | 
CNC(=O)[C@H](Cc1c[nH]c2ccccc12)NC(=O)/C(=C/C(C)C)CC(=O)OC |  |  |  | Not Active | Not Active
CNC(=O)[C@H](Cc1c[nH]c2ccccc12)NC(=O)/C(=C/C(C)C)CC(=O)NO [listing 1 of 3 here] | 1.3 | 179 |  |  | 
CCOC(=O)[C@H](Cc1c[nH]c2ccccc12)NC(=O)/C(=C/C(C)C)CC(=O)NO | 5.97 | 2340 | 392 |  | 
CNC(=O)[C@H](Cc1c[nH]c2ccccc12)NC(=O)/C(=C/C(C)C)CC(=O)NO [listing 2 of 3 here] |  |  | 138 and 46 |  | 
CNC(=O)[C@H](Cc1c[nH]c2ccccc12)NC(=O)/C(=C/C(C)C)CC(=O)NO [listing 3 of 3 here] | 19.6 | 910 |  |  | 
